Experimental data published in ChEMBL document CHEMBL1123093, “Synthesis and biological activity of 6-substituted mitosene analogues of the mitomycins” (J Med Chem, 1985).

How the values were obtained:
[1] = tested on: Escherichia coli; test: Phage induction (ILB) in Escherichia coli: ratio was reported at a dose of 0.8 ug/mL
[2] = Partition coefficient between octanol and phosphate buffer (pH 7.4) was observed for the compound; type: physicochemical
Method in brief: (§1)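 Partition coefficient measured as distribution between 1-octanol and pH 7.4 phosphate buffer, following the Hansch method.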

[3] = tested on: Escherichia coli; test: Phage induction (ILB) in Escherichia coli: ratio was reported at a dose of 3.1 ug/mL
[4] = organism: Mus musculus; test: Antitumor activity in P388 mouse leukemia and maximum % T/C value was determined at optimal dose (OD); type: functional
Method in brief: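 P388 ascites leukemia: 10⁶ ascites cells implanted in female CDF₁ mice. Each dose level was given on day 1 only, to six mice per dose. Ten control mice received saline. Median survival time (MST) was recorded, and % T/C > 125 was taken as active.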

[5] = tested on: Escherichia coli; test: Induction of phage in Escherichia coli(ILB) expressed as Ratio of plaques in treated bacterial cultures to those in control at a dose of 3.1 ug/mL; type: functional
Method in brief: (§2)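 Phage induction (ILB) in Escherichia coli: latent phage was activated in bacterial cultures exposed to compound at the stated concentration. Plaques (clear areas) were counted, and the value reported is plaques in treated culture divided by plaques in the untreated control.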

[6] = tested on: Escherichia coli; test: Induction of phage in Escherichia coli(ILB) expressed as Ratio of plaques in treated bacterial cultures to those in control at a dose of 0.8 ug/mL; type: functional
Method in brief: as §2

[7] = Partition coefficient between octanol and phosphate buffer (pH 7.4) was observed for the compound at pH 7.4.; type: physicochemical
Method in brief: as §1

[8] = tested on: Mus musculus; test: Antitumor activity against P388 mouse leukemia as maximum and average change in body weight was reported at a dose of 12.8 mg/kg per injection.; type: functional
[9] = tested on: Mus musculus; test: Antitumor activity against P388 mouse leukemia as maximum and median survival time as % T/C was reported at a dose of 6.4 mg/Kg per injection.; type: functional
Method in brief: (§3)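 P388 ascites, 10⁶ cells implanted in female CDF₁ mice. Six mice per dose; single treatment on day 1 only. Ten controls received saline. Survival recorded as median survival time; % T/C = treated vs control MST, with % T/C > 125 taken as active.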

[10] = tested on: Mus musculus; test: Antitumor activity against P388 mouse leukemia as maximum and median survival time as % T/C was reported at a dose of 3.2 mg/Kg per injection.; type: functional
Method in brief: as §3

[11] = tested on: Mus musculus; test: Antitumor activity against P388 mouse leukemia as maximum and average change in body weight was reported at a dose of 3.2 mg/kg per injection.; type: functional
[12] = tested on: Mus musculus; test: Antitumor activity against P388 mouse leukemia as maximum and average change in body weight was reported at a dose of 6.4 mg/kg per injection.; type: functional
[13] = tested on: Mus musculus; test: Antitumor activity against P388 mouse leukemia as maximum and median survival time as % T/C was reported at a dose of 12.8 mg/Kg per injection.; type: functional
Method in brief: as §3

[14] = tested on: Mus musculus; test: Antitumor activity against P388 mouse leukemia as maximum and average change in body weight was reported at a dose of 25.6 mg/kg per injection.; type: functional
[15] = tested on: Mus musculus; test: Antitumor activity against P388 mouse leukemia as maximum and median survival time as % T/C was reported at a dose of 0.8 mg/Kg per injection.; type: functional
Method in brief: as §3

[16] = tested on: Mus musculus; test: Antitumor activity against P388 mouse leukemia as maximum and average change in body weight was reported at a dose of 1.6 mg/kg per injection.; type: functional
[17] = tested on: Mus musculus; test: Antitumor activity against P388 mouse leukemia as maximum and median survival time as % T/C was reported at a dose of 1.6 mg/Kg per injection.; type: functional
Method in brief: as §3

[18] = tested on: Mus musculus; test: Antitumor activity against P388 mouse leukemia as maximum and average change in body weight was reported at a dose of 0.8 mg/kg per injection.; type: functional
[19] = tested on: Mus musculus; test: Antitumor activity against P388 mouse leukemia as maximum and average change in body weight was reported at a dose of 4.8 mg/kg per injection.; type: functional
[20] = tested on: Mus musculus; test: Antitumor activity against P388 mouse leukemia as maximum and average change in body weight was reported at a dose of 0.2 mg/kg per injection.; type: functional
[21] = tested on: Mus musculus; test: Antitumor activity against P388 mouse leukemia as maximum and median survival time as % T/C was reported at a dose of 0.4 mg/Kg per injection.; type: functional
Method in brief: as §3

[22] = tested on: Mus musculus; test: Antitumor activity against P388 mouse leukemia as maximum and median survival time as % T/C was reported at a dose of 4.8 mg/Kg per injection.; type: functional
Method in brief: as §3

[23] = tested on: Mus musculus; test: Antitumor activity against P388 mouse leukemia as maximum and median survival time as % T/C was reported at a dose of 0.2 mg/Kg per injection.; type: functional
Method in brief: as §3

[24] = tested on: Mus musculus; test: Antitumor activity against P388 mouse leukemia as maximum and average change in body weight was reported at a dose of 0.4 mg/Kg per injection.; type: functional

Compound	logD [2]	ILB [1]	ILB [3]	T/C [4] [%]	T/C [10] [%]	Average weight change [11] [g]	further results
COC1=CC(=O)c2c(c(COC(N)=O)c3n2CCC3OC(C)=O)C1=O (centres undefined)	0.72	11.9	18.6	111			
CNC(=O)OCc1c2c(n3c1C(OC(C)=O)CC3)C(=O)C(Br)=C(N)C2=O (centres undefined)							ILB [5]: 1.1; ILB [6]: 1.2; logD [7]: 1.15
CNC(=O)OCc1c2c(n3c1C(OC(C)=O)CC3)C(=O)C(C)=C(OC)C2=O (centres undefined)	2.39	16.6	34.1	180	120	1	Average weight change [8]: 0 g; T/C [9]: 135%; Average weight change [12]: 1.2 g; T/C [13]: 145%; Average weight change [14]: -0.2 g
COC1=C(C)C(=O)c2c(c(COC(N)=O)c3n2CCC3OC(C)=O)C1=O (centres undefined)	1.54	13.2	24.5	165	133	0.3	T/C [15]: 114%; Average weight change [16]: 0.6 g; Average weight change [12]: 0.1 g; T/C [17]: 124%; Average weight change [18]: 1 g
CNC(=O)OCc1c2c(n3c1C(OC(C)=O)CC3)C(=O)C=C(N1CCCC1)C2=O (centres undefined)	1.4	1	1				
CNC(=O)OCc1c2c(n3c1C(OC(C)=O)CC3)C(=O)C(Br)=C(OC)C2=O (centres undefined)		7.1	12.4	100			
CO[C@@]12[C@H](COC(N)=O)C3=C(C(=O)C(C)=C(N)C3=O)N1C[C@@H]1N[C@@H]12 [MITOMYCIN]					195	-0.7	Average weight change [19]: -2.2 g; Average weight change [20]: 0.8 g; T/C [15]: 135%; T/C [21]: 130%; T/C [22]: 205%; T/C [23]: 120%; Average weight change [16]: -0.2 g; T/C [17]: 150%; Average weight change [24]: 0.3 g; Average weight change [18]: 0.5 g

The next lines start with results.

logD [2]	Compound	ILB [1]	ILB [3]	T/C [4] [%]	T/C [10] [%]	Average weight change [11] [g]	further results
2.08	CNC(=O)OCc1c2c(n3c1C(OC(C)=O)CC3)C(=O)C(Cl)=C(OC)C2=O (centres undefined)	12.1	27				
1.19	CNC(=O)OCc1c2c(n3c1C(OC(C)=O)CC3)C(=O)C=C(OC)C2=O (centres undefined)	6	10.1	106			
